The values below come from ChEMBL document CHEMBL4373718, “Germacrane Sesquiterpenoids as a New Type of Anticardiac Fibrosis Agent Targeting Transforming Growth Factor β Type I Receptor” (J Med Chem, 2019).

In series [1] the target is T1, TGF-beta receptor type-1 (Rattus norvegicus) (UniProt P80204).
T1 sequence (whole entry): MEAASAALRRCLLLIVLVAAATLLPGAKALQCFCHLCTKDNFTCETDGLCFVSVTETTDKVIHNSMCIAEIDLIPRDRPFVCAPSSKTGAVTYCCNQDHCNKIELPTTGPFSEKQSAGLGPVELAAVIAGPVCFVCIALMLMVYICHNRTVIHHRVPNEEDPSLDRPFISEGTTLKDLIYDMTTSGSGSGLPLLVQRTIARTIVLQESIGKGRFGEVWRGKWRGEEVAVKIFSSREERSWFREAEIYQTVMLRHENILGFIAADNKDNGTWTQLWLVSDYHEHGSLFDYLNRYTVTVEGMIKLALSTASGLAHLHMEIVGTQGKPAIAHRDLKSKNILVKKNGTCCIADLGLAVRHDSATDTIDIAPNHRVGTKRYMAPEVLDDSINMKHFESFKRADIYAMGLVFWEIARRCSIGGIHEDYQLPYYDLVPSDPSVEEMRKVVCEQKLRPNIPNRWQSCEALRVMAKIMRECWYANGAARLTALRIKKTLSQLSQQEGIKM
Put plainly: Inhibition of TGFbeta1 receptor in TGFbeta1-stimulated Sprague-Dawley rat cardiac fibroblasts assessed as reduction in fibronectin expression at 50 uM measured after 12 hrs by Western blot analysis. In short, it runs like this: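 Screen in primary rat cardiac fibroblasts: compounds at 50 µM or 10 µM given with 10 ng/mL TGFβ1 for 12 h. FN measured by Western blot with GAPDH loading control and densitometry. N=3 independent experiments.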
(A western blot detects proteins with antibodies after separation by electrophoresis.)

Series [2] addresses T1, TGF-beta receptor type-1 (Rattus norvegicus). Description: Inhibition of TGFbeta1 receptor in TGFbeta1-stimulated Sprague-Dawley rat cardiac fibroblasts assessed as reduction in collagen 3 expression measured after 12 hrs by Western blot analysis. In short, it runs like this: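 Primary rat cardiac fibroblasts (passages 2–4, 3×10^5 per well) treated with compound plus 10 ng/mL TGFβ1 for 12 h; tested at 2.5, 5 and 10 µM. Lysates run on 10% SDS-PAGE (30 µg protein), probed for FN, α-SMA and collagen I/III, and quantified by densitometry against GAPDH. N=3 independent experiments.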

The target is the same in series [3]. Put plainly: Inhibition of TGFbeta1 receptor in TGFbeta1-stimulated Sprague-Dawley rat cardiac fibroblasts assessed as reduction in alpha-SMA mRNA expression at 2.5 to 10 uM measured after 12 hrs by qRT-PCR analysis. In short, it runs like this: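 Primary rat cardiac fibroblasts (3×10^5 per well) treated with compound plus 10 ng/mL TGFβ1 for 12 h. Total RNA extracted and target transcripts measured by SYBR Green qRT-PCR, normalized to GAPDH.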
In general terms: Real-time PCR tracks product formation cycle by cycle.

Series [4] in a line: Effect on total Smad2 expression in TGFbeta1-stimulated Sprague-Dawley rat cardiac fibroblasts at 10 uM measured after 5 to 30 mins by Western blot analysis. In kind it is ADME.
Series [5] concerns the target T1, TGF-beta receptor type-1 (Rattus norvegicus). Description: Inhibition of TGFbeta1 receptor in TGFbeta1-stimulated Sprague-Dawley rat cardiac fibroblasts assessed as reduction in Smad2 nuclear translocation at 10 uM measured after 5 mins by DAPI staining-based laser confocal microscopic analysis. Put shortly:
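Primary rat cardiac fibroblasts treated with 10 µM compound plus 10 ng/mL TGFβ1 for 5 min. Fixed in 4% PFA, permeabilized with 0.1% Triton X-100, blocked with goat serum. Stained with anti-Smad2 or anti-Smad3 overnight at 4 °C, then Alexa 594 secondary and DAPI nuclear stain. Imaged by confocal microscopy.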

Series [6] concerns Rattus norvegicus. Put plainly: Antifibrotic activity in abdominal aortic constriction Sprague-Dawley rat model of cardiac fibrosis assessed as decrease in heart fibronectin level at 5 mg/kg, ip administered once daily for 4 weeks measured post-last dose by immunohistochemical analysis relative to control. In kind it is functional. Further details: scale not given: the % may be the effect or the level left. Put shortly: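 Male SD rats (200–250 g) with abdominal aortic constriction (suture tied over a 21-G probe above the renal arteries), under pentobarbital 30 mg/kg ip. Dosed ip daily for 4 weeks. Vehicle was saline with 0.5% DMSO and 5% Kolliphor HS 15. Groups: sham, AAC, AAC+nifedipine 10 mg/kg, n=8 each. Formalin-fixed paraffin sections 4 µm thick; FN and α-SMA by immunohistochemistry, collagen by Masson's trichrome; stained area measured.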

Series [7] concerns Rattus norvegicus. Put plainly: Antifibrotic activity in abdominal aortic constriction Sprague-Dawley rat model of cardiac fibrosis assessed as down regulation of alpha-SMA expression in heart at 5 mg/kg, ip administered once daily for 4 weeks measured post-last dose by Western blot analysis. The format is functional, organism-based. Put shortly: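 AAC rats dosed ip daily for 4 weeks, n=8 per group. Hearts homogenized in lysis buffer with protease and phosphatase inhibitors and spun at 12,000 rpm for 30 min at 4 °C. Nuclear and cytoplasmic fractions prepared with a kit. Protein measured by BCA; 30 µg run on 10% SDS-PAGE, transferred to PVDF and immunoblotted; bands quantified by densitometry.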

The test system of series [8] is Rattus norvegicus. Description: Antifibrotic activity in abdominal aortic constriction Sprague-Dawley rat model of cardiac fibrosis assessed as reduction in Smad3 phosphorylation in heart at 5 mg/kg, ip administered once daily for 4 weeks measured post-last dose by immunohistochemical analysis. In kind it is functional, organism-based. Put shortly:
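AAC rats dosed ip daily for 4 weeks, n=8 per group. Phospho-Smad2/3 stained by immunohistochemistry on 4 µm paraffin heart sections. Stained area summed over 6 fields per rat for statistics.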

Series [9] concerns Rattus norvegicus. Description: Antifibrotic activity in abdominal aortic constriction Sprague-Dawley rat model of cardiac fibrosis assessed as systolic left ventricular posterior wall thickness at 5 mg/kg, ip administered once daily for 4 weeks measured post-last dose by echocardiography (reference value: 3.62 +/- 0.26 mm). The format is functional.

Active and inactive are the calls of the source. No cut-off for these calls is given here.

Regarding `C=C(C)[C@@H]1C/C=C(\C)C(=O)CCC2=C[C@@H]1OC2=O`, the “fibronectin reduction (active/not active)” value in series [1] was “Active”. Moreover, the inhibition result in series [2] is “Dose-dependent effect”. In addition, the inhibition result in series [3] and in series [5] was “Active” in each case. For the same compound, the values for the Activity entry (in series [4]; in the series with Rattus norvegicus [6]; in the series with Rattus norvegicus [9]) were “Non-Toxic”, 90.7% and 3.23 mm, respectively. In addition, the outcome in the series with Rattus norvegicus [7] and with Rattus norvegicus [8] was Active.
